Source: PubChem BioAssay (The Scripps Research Institute Molecular Screening Center)
CHRM4 antagonist: CHRM4 antagonism in calcium assay | P08173 | CHO-hM4 cells, ACh EC80, Fluo-8 calcium fluorescence | inhibition, % at 3 µM | 0.73% of 360,000 active;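 active = inhibition above its plate's cutoff, the mean inhibition of sample wells plus 3 SD, cut at about 27% in these data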;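 also: 0% = acetylcholine EC80 with DMSO and 100% = DMSO without agonist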
CHRM4 PAM: positive allosteric modulators of human muscarinic M4 receptor; P08173; CHO-K1 hM4/Gqi5, Fluo-8 calcium fluorescence, ACh EC20; 0% = ACh EC20, 100% = maximal ACh; activation, % at 3 µM; 0.4% of 360,000 active; AID 624126;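 active = activation above its plate's cutoff, the mean activation of sample wells plus 3 SD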
M5 ag: CHRM5 agonism in calcium assay; 0.19% of 360,000 active; CHO-K1 hM5 cells, Fluo-8 calcium fluorescence; 0% DMSO wells, 100% maximal acetylcholine response; activation, % at 3 µM; P08912;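 active = activation above the run's mean over test compounds plus 3 SD, cut at about 23% in these data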;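 also: signal is peak over basal fluorescence ratio across the kinetic read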
Target sequence (P08912 whole entry, looked up): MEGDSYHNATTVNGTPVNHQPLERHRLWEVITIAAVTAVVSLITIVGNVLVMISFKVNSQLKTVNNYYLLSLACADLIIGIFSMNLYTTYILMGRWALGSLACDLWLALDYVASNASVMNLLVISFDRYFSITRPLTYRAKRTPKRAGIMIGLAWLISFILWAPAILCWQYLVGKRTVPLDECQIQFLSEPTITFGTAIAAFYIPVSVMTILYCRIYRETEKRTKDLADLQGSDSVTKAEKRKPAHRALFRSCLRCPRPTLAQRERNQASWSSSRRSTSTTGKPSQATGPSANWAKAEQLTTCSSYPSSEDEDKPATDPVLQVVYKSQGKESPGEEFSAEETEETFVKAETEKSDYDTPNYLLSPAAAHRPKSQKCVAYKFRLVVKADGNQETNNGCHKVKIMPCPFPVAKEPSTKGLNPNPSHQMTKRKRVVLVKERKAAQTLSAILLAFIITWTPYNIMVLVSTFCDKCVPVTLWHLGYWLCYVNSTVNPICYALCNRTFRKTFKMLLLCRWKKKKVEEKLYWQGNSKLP
CHRM4 agonist: CHRM4 agonism in calcium assay. CHO-K1 hM4/Gqi5, Fluo-8 calcium fluorescence; vehicle 0%, full acetylcholine response 100%. activation, % at 3 µM. AID 624127. 0.14% of 360,000 active. P08173;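 active = activation above the run mean over all test wells plus 3 SD, cut at about 32% in these data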;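 also: peak over basal fluorescence ratio per well then scaled between controls; 0% = DMSO wells and 100% = acetylcholine at EC100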
M5 PAM: positive allosteric modulators of human muscarinic M5 receptor | CHO-K1 hM5, Fluo-8 calcium, ACh EC20 PAM; 0% = ACh EC20, 100% = ACh EC100 | activation, % at 3 µM | 0.3% of 360,000 active | AID 624038;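 active = activation above the run cutoff, the mean activation of all test compounds plus 3 SD, cut at about 18% in these data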
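Assay system – human M5 receptor in CHO-K1 cells · Read-out – % activation, ACh-normalized · Technique – Fluo-8 calcium fluorescence · Dosing – single-point, 3 µM nominal · Incubation – Fluo-8 loading 80 min at 37 °C plus 30 min room temperature · Repeats – singlicate, one well per test compound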
M5 antag: antagonists of human muscarinic M5 receptor (CHRM5); P08912; CHO-hM5 cells, Fluo-8 calcium fluorescence, ACh EC80; inhibition, % at 3 µM; 0.59% of 360,000 active; AID 624040;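 active = inhibition above a per-plate cutoff, the mean of that plate's test compounds plus 3 SD, cut at about 27% in these data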;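 also: 0% = acetylcholine EC80 with DMSO and 100% = DMSO without agonist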
Starred values were filed as active, the others as inactive. Most compounds without a hit are left out; they make up all but 1.8% or so of the library.

Results for CCN(CC(=O)Nc1ccc(OC)cc1)C(=O)Cc1ccsc1 ?
CHRM4 antagonist: -23; CHRM4 PAM: 22*; M5 ag: 2; CHRM4 agonist: 1; M5 PAM: -1; M5 antag: -5

How did C[C@@H]1NS(=O)(=O)[C@H]2C[C@@H]3C=C[C@]2(O3)[C@H]1OC(=O)Nc1ccc(C(F)(F)F)cc1[N+](=O)[O-] do in these assays?
CHRM4 antagonist: 16; CHRM4 PAM: -1; M5 ag: -1; CHRM4 agonist: 1; M5 PAM: -6; M5 antag: 20

How did Cn1nc(C(=O)OCC(=O)NCc2ccc(Cl)cc2Cl)c2ccccc2c1=O do in these assays?
CHRM4 antagonist: -11; CHRM4 PAM: 9; M5 ag: 1; CHRM4 agonist: 1; M5 PAM: -6; M5 antag: 9

How did Cc1cn([C@H]2C[C@H](O)[C@@H](/C=C/C(=O)NCCN3CCCCC3)O2)c(=O)[nH]c1=O do in these assays?
CHRM4 antagonist: -13; CHRM4 PAM: 10; M5 ag: 2; CHRM4 agonist: 2; M5 PAM: 6; M5 antag: 4

How did CC(=O)Nc1ccc(Nc2ncnc3c2cnn3-c2cccc(C)c2)cc1 do in these assays?
CHRM4 antagonist: 0; CHRM4 PAM: 5; M5 ag: 0; CHRM4 agonist: 0; M5 PAM: 4; M5 antag: -4

How did COc1ccc(C(CNC(=O)c2cccc(S(=O)(=O)NCc3ccccc3)c2)N(C)C)cc1 (centres undefined) do in these assays?
CHRM4 antagonist: -8; CHRM4 PAM: 3; M5 ag: -5; CHRM4 agonist: 4; M5 PAM: -6; M5 antag: 3

What do the screens show for `COc1cc([N+](=O)[O-])ccc1NC(=O)Nc1ccc2c(c1)OCCO2`?
CHRM4 antagonist: 1; CHRM4 PAM: -5; M5 ag: 4; CHRM4 agonist: 0; M5 PAM: 22*; M5 antag: 11

How did Cn1nc(C(F)(F)F)c(-c2ccc(Br)cc2)c1NC(=O)Nc1ccc(F)cc1F do in these assays?
CHRM4 antagonist: 8; CHRM4 PAM: -14; M5 ag: 9; CHRM4 agonist: 14; M5 PAM: -20; M5 antag: 30*

How did CCOCCc1nnc(NC(=O)Cc2c(F)cccc2Cl)s1 do in these assays?
CHRM4 antagonist: -13; CHRM4 PAM: 19*; M5 ag: -2; CHRM4 agonist: -1; M5 PAM: 5; M5 antag: 2

Results for CCOc1ccc(NC(=NCc2ccc3c(c2)OCO3)SC2CC(=O)N(c3ccccc3)C2=O)cc1 (centres undefined) ?
CHRM4 antagonist: -4; CHRM4 PAM: 1; M5 ag: -1; CHRM4 agonist: 0; M5 PAM: 4; M5 antag: -2

What do the screens show for `Cc1cccc(NC(=O)Nc2ccc(Cl)cc2)n1`?
CHRM4 antagonist: 0; CHRM4 PAM: 0; M5 ag: 1; CHRM4 agonist: 1; M5 PAM: -1; M5 antag: 0

What do the screens show for `N#CCCN(C(=O)COC(=O)c1ccc(CNS(=O)(=O)c2ccc(F)c(Cl)c2)cc1)c1ccc(F)cc1`?
CHRM4 antagonist: 50*; CHRM4 PAM: -17; M5 ag: -3; CHRM4 agonist: 15; M5 PAM: -19; M5 antag: 22

Results for COc1cc(CN2CCN(C(c3ccccc3)c3ccccc3)CC2)cc(OC)c1OC ?
CHRM4 antagonist: 45*; CHRM4 PAM: -17; M5 ag: -26; CHRM4 agonist: -2; M5 PAM: -33; M5 antag: 9

How did CCN1C(=O)N/C(=C/c2cc(C)n(Cc3ccccc3)c2C)C1=O do in these assays?
CHRM4 antagonist: 6; CHRM4 PAM: 5; M5 ag: 0; CHRM4 agonist: 3; M5 PAM: 0; M5 antag: 3

How did CC(=O)Nc1ccc(C=NNc2ccc(S(=O)(=O)Nc3ccccc3C(=O)O)cc2[N+](=O)[O-])cc1 do in these assays?
CHRM4 antagonist: -10; CHRM4 PAM: 4; M5 ag: 2; CHRM4 agonist: 0; M5 PAM: -8; M5 antag: 11

What do the screens show for `COC(=O)CSc1ncnc2c1sc1nc(N3CCOCC3)c3c(c12)CCCC3`?
CHRM4 antagonist: 5; CHRM4 PAM: 4; M5 ag: -3; CHRM4 agonist: 1; M5 PAM: -2; M5 antag: -2

Results for COCCN1Cc2cccc(C(=O)Nc3ccc(S(=O)(=O)N4CCCCC4)cc3)c2C1=O ?
CHRM4 antagonist: -16; CHRM4 PAM: 5; M5 ag: 1; CHRM4 agonist: 1; M5 PAM: 25*; M5 antag: -1

Results for CN1CCN(S(=O)(=O)c2ccccc2)C(c2ccccc2)C1 (centres undefined) ?
CHRM4 antagonist: 5; CHRM4 PAM: 2; M5 ag: -1; CHRM4 agonist: 0; M5 PAM: 5; M5 antag: 9

How did Cc1cccn2c(=O)c(/C=C(\C#N)C(=O)NCc3ccco3)c(N3CCCC(C)C3)nc12 (centres undefined) do in these assays?
CHRM4 antagonist: 13; CHRM4 PAM: 3; M5 ag: 0; CHRM4 agonist: 0; M5 PAM: -5; M5 antag: 7

How did COC(=O)c1ccc(OCCN2C3=NCCN3c3ccccc32)cc1 do in these assays?
CHRM4 antagonist: 40*; CHRM4 PAM: -21; M5 ag: -8; CHRM4 agonist: 1; M5 PAM: -3; M5 antag: -5

How did CC(C)NC(=O)CCCc1ccccc1 do in these assays?
CHRM4 antagonist: -1; CHRM4 PAM: 29*; M5 ag: 4; CHRM4 agonist: 2; M5 PAM: 7; M5 antag: -4

How did COCCCNC(=O)/C=C/[C@H]1O[C@@H](n2cnc3c(NC(=O)c4ccccc4)ncnc32)[C@H](O)[C@@H]1O do in these assays?
CHRM4 antagonist: -9; CHRM4 PAM: 23*; M5 ag: 1; CHRM4 agonist: 1; M5 PAM: 0; M5 antag: -3

How did CCC(C)CNC(=O)c1[nH]c(C(F)(F)F)nc1-c1ccccc1 (centres undefined) do in these assays?
CHRM4 antagonist: -12; CHRM4 PAM: 9; M5 ag: 4; CHRM4 agonist: 4; M5 PAM: -4; M5 antag: -1

Results for COc1ccc(CCNC(=O)CSc2nn3c(=O)c(C)nnc3s2)cc1OC ?
CHRM4 antagonist: -5; CHRM4 PAM: 17*; M5 ag: -5; CHRM4 agonist: 0; M5 PAM: 0; M5 antag: 0

Results for Fc1ccccc1-c1nc(NCC2CC2)nc2ccsc12 ?
CHRM4 antagonist: 10; CHRM4 PAM: -4; M5 ag: -3; CHRM4 agonist: -2; M5 PAM: -6; M5 antag: 3

Results for COc1c(O)cc2c(c1O)C1OC(CO)C(O)C(O)C1OC2=O (centres undefined) ?
CHRM4 antagonist: -36; CHRM4 PAM: 7; M5 ag: 46*; CHRM4 agonist: 7; M5 PAM: -15; M5 antag: -2

How did CCCNS(=O)(=O)c1cc2c(cc1Br)CCN2C(=O)CC do in these assays?
CHRM4 antagonist: -14; CHRM4 PAM: 7; M5 ag: 1; CHRM4 agonist: 1; M5 PAM: 23*; M5 antag: 4
